The list is not random: actives were taken first. Their share in the collection is about 2.2%.
SMARCA2 activ – increases SMARCA2 function in MMTV reporter cells; MG213 cells, MMTV-luciferase reporter, dexamethasone, overnight; activation, % at 9.1 µM; actives 1% (n = 370,000); in the data active means activation above about 7.8%;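 further: 0% = vehicle wells and 100% = reference activator wells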
COUP-TFII inh – NR2F2 (human) inhibition, primary screen; HEK293T NGFI-A luciferase reporter, luminescence; actives 0.7% (n = 370,000); AID 686940; inhibition, % at 8.6 µM;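 active means inhibition above a per-plate cutoff, mean inhibition of test wells between control levels plus 3 SD, cut at about 38% in these data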;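 further: cells cotransfected with COUP-TFII expression vector driving the NGFI-A reporter; 0% = median of COUP-TF2 test wells and 100% = reporter-only cells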
Target sequence (P24468 whole entry, looked up): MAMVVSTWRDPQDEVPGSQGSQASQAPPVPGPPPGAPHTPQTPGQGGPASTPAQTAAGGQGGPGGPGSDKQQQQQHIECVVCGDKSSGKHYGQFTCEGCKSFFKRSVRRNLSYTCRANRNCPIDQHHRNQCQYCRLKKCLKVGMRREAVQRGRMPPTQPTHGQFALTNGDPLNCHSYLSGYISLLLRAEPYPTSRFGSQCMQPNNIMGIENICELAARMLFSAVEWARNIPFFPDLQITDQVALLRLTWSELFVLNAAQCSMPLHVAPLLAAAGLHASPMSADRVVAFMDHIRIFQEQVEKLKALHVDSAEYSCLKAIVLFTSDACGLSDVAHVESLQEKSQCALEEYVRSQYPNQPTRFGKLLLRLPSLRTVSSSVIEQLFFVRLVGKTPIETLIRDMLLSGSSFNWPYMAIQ
NR2E3 ag-1 – activates human photoreceptor nuclear receptor NR2E3 | Q9Y5X4 | actives 0.12% (n = 320,000) | GST-NR2E3/biotin-RetCOR TR-FRET, 1536-well | inhibition of corepressor binding, % at 4.78 µM;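 active means percent inhibition above the cutoff of mean plus 3 SD of all tested compounds, set per screening campaign, cut at about 20% in these data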;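 further: 0% = DMSO wells and 100% = biotin wells as full block of FRET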
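System: GST-NR2E3 and biotin-RetCOR proteins; probe or stimulus: 7 nM biotin-RetCOR; doses: compound at 4.8 µM, single dose; schedule: Compound–protein incubation for 5 h at 4 °C; detection: time-resolved FRET; read-out: percent inhibition; controls: biotin wells as high control, 0.6% DMSO wells as low control; format: 1536-well plates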
NR2E3 ag-2 – human photoreceptor-specific nuclear receptor agonism; Q9Y5X4; CHO-S Gal4-NCOR/VP16-NR2E3 two-hybrid, luciferase; inhibition of corepressor binding, % at 3.98 µM; actives 0.35% (n = 360,000);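 active means inhibition above the mean of all tested compounds plus 3 SD, cut at about 70% in these data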;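 further: 0% = DMSO with NR2E3 transfected cells and 100% = cells lacking NR2E3 construct; higher means lower luciferase signal from less NR2E3 corepressor binding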
GalR3 antagonist – blocks the human galanin receptor 3; HEK293 GalR3-CNG cAMP membrane potential fluorescence; galR3 body fused to GalR1 C-terminus; inhibition, % at 3 µM; actives 0.44% (n = 360,000);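 active means inhibition above the screen-wide average plus 3 SD, cut at about 13% in these data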;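 further: forskolin and galanin both at EC90 stimulate the cells; cAMP rise reported by CNG channel membrane potential dye signal; 0% = forskolin plus galanin with DMSO and 100% = forskolin alone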
SMARCA2 conf – confirmation of SMARCA2 (BRM) function activators; shares compounds with SMARCA2 activ; MG213 cells, MMTV-luciferase with dexamethasone, luminescence, overnight; MG213 cells expressing E1A, Rb sequestered; DMSO wells 0%, reference activator 100%; activation, % at 9.1 µM; actives 30% (n = 3,500); AID 652260;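 active means activation above its plate's cutoff, the mean activation of tested wells plus 3 SD, cut at about 7.9% in these data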
VP16 Luc act – GAL4-VP16 reporter activation counter-screen | shares compounds with SMARCA2 activ | HEK293 GAL4-VP16 pG5luc reporter, luciferase luminescence; scaled: DMSO wells 0%, SAHA wells 100% | activation, % at 9.1 µM | actives 41% (n = 3,500);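 active means activation above the solvent-only control well mean plus 3 SD, averaged across control plates, cut at about 5.2% in these data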
The depositor's hits bear a star; i = inactive; nt = no result shown.

SMILES	SMARCA2 activ	COUP-TFII inh	NR2E3 ag-1	NR2E3 ag-2	GalR3 antagonist	SMARCA2 conf	VP16 Luc act
N/C(=N\OC(=O)c1cccc2ccccc12)c1ccccn1	10.7*	-49.0	0.4	-131.3	-5.5	11.0*	10.1*
C=CCNC(=S)N/N=C/c1ccc(N(CC)Cc2ccccc2)cc1	-3.0	14.9	-1.9	-18.1	-3.8	nt	nt
CN1CCC(=NNC(=O)C(=O)Nc2ccccc2)CC1	8.2*	-6.9	4.5	-28.3	-0.2	6.2	1.8
CCC[C@H]1[C@@H](O)CC[C@@]23CCCN2C(=O)CCC[C@@H]13	nt	-12.8	nt	nt	nt	nt	nt
COc1ccc(C)cc1NC(=O)c1cnc2n(c1=O)CCS2	9.8*	-8.1	-0.6	-40.3	-6.4	3.0	1.9
Clc1ccccc1CSc1cnnc2ccccc12	9.0*	-40.3	nt	-47.2	-3.4	0.9	4.5
Cc1cccc(NC(=O)NN(C(=O)c2ccccc2Cl)C(C)(C)C)c1	-1.4	-19.1	nt	nt	nt	nt	nt
CC(=O)N1CCN(c2cc(C)nc3nc(C)nn23)CC1	-5.1	-3.0	nt	nt	nt	nt	nt
O=C(CSc1nnc(COc2ccccc2)n1Cc1ccco1)Nc1ccc(OCc2ccccc2)cc1	1.1	1.2	nt	nt	nt	nt	nt
COc1ccc(CSc2nnc(SCc3ccccc3)s2)cc1	8.7*	-2.1	nt	nt	nt	1.1	2.1
COCCN=C1S/C(=C\c2cc(C)n(-c3ccc(F)cc3F)c2C)C(=O)N1C	nt	2.8	nt	nt	nt	nt	nt
COc1ccc(C(=O)OCC(N)=O)cc1[N+](=O)[O-]	10.9*	-6.7	1.4	-15.0	-1.9	2.5	0.6
Cc1nn(C)cc1NC(=O)C[C@H]1CC[C@H]2[C@@H](COc3ccc(NC(=O)Nc4ccccc4)cc3C(=O)N2C)O1	-2.3	-2.9	nt	nt	nt	nt	nt
CN1C(=O)c2cc(NC(=O)C3CCCCC3)ccc2OC[C@H]2O[C@@H](CC(=O)NC3CCCC3)CC[C@H]21	-4.2	6.0	nt	nt	nt	nt	nt
Cc1ccc(-c2cc(C(=O)NCc3cnn(C)c3)c3cc(Br)ccc3n2)cc1	11.9*	5.8	i	-22.4	-11.1	1.7	6.6*
COc1cc(/C=C/C(=O)OCC(=O)Nc2ccc(Cl)cn2)ccc1O	10.2*	8.4	-1.7	-24.8	-0.6	3.9	1.3
O=C(c1ccncc1F)N1CCC(n2nnc3ncccc32)CC1	8.1*	-14.9	nt	nt	nt	-0.2	-0.7
O=C(NC(=S)NCCc1ccccc1)c1ccccc1F	3.2	-38.8	-1.9	-90.9	1.4	nt	nt
Cc1ccc2[nH]c(=O)c(COC(=O)c3cccs3)cc2c1	8.6*	9.9	17.6	-38.8	-8.5	-1.9	-0.9
O=C(CSc1nnc(-c2ccccn2)n1-c1ccccc1)c1ccc2c(c1)OCO2	-4.5	3.3	nt	nt	nt	nt	nt
CCCSc1nnc(NC(=O)CCc2ccccc2)s1	-1.3	7.0	-0.6	0.8	-0.3	nt	nt
NC(=O)c1ccsc1NC(=O)COC(=O)Cc1ccsc1	-1.2	14.2	3.7	-13.6	-0.1	nt	nt
COc1cc2ccccc2cc1C(=O)NC1CCC(C)CC1 (stereo not drawn)	11.5*	-34.7	nt	-75.0	-8.9	2.6	7.6*
Cc1ccc(C(=O)NC(=S)Nc2ccc(NC(=O)c3cccs3)cc2)cc1[N+](=O)[O-]	0.3	2.0	-4.5	-20.6	-2.8	nt	nt
O=C(COC(=O)/C=C/c1ccc(F)cc1)Nc1ccc(Cl)cn1	-5.4	-6.5	0.7	-15.8	-0.5	nt	nt
O=C1CC(c2ccc3c(c2)OCO3)N=C2N(Cc3ccc4c(c3)OCO4)C/C(=C/c3ccccc3)N12 (stereo not drawn)	nt	3.0	nt	nt	nt	nt	nt
CCCCN(C)CCn1c(=S)[nH]c2ccc(N3CCOCC3)cc2c1=O	9.7*	8.7	2.5	1.3	2.0	-0.9	2.2
CC1CC(=O)c2cnc(Nc3ccccc3)nc2C1 (stereo not drawn)	2.5	-29.5	-1.6	-110.6	0.9	nt	nt
COc1cc(C)ccc1OCCCOc1ccccc1Cl	9.5*	-10.4	-0.5	-117.6	-6.3	13.1*	8.9*

Screening results from PubChem.
